Reference: ChEMBL document CHEMBL3124924, “Bifunctional ethyl 2-amino-4-methylthiazole-5-carboxylate derivatives: synthesis and in vitro biological evaluation as antimicrobial and anticancer agents” (2014)
Converted amounts (≈) assume the structure as drawn.

Experiments:
Assay type in all cases: functional
RPMI-8226 = test: Cytotoxicity against human RPMI8226 cells assessed as growth inhibition at 10 uM after 48 hrs by SRB assay; conditions: RPMI-8226, 48 h, read-out: GI
Method in brief: (§1)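 NCI-60 one-dose primary screen run by the NCI Drug Evaluation Branch across the full 60-line panel. Single high-dose treatment with 48 h continuous drug exposure. Cell growth estimated by sulforhodamine B protein staining. Results given as percent growth of treated cells and expressed as percentage growth inhibition.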

PC-3 = test: Cytotoxicity against human PC3 cells assessed as growth inhibition at 10 uM after 48 hrs by SRB assay; conditions: PC-3, 48 h, read-out: GI; method in brief: as §1
MOLT-4 = test: Cytotoxicity against human MOLT4 cells assessed as growth inhibition at 10 uM after 48 hrs by SRB assay; conditions: MOLT-4, 48 h, read-out: GI; method in brief: as §1
IGROV-1 = test: Cytotoxicity against human IGROV1 cells assessed as growth inhibition at 10 uM after 48 hrs by SRB assay; conditions: IGROV-1, 48 h, read-out: GI; method in brief: as §1
Staphylococcus aureus = test: Antibacterial activity against Staphylococcus aureus ATCC 6538 assessed as growth inhibition after 48 hrs by two-fold serial dilution assay; conditions: ATCC 6538, 48 h
Method in brief: (§2)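 Twofold serial broth dilution run on compounds giving inhibition zones of 13 mm or more. Organisms pre-grown in suitable broth at 37 °C, 24 h for bacteria and 48 h for fungi. Dilution series 200, 100, 50, 25, 12.5, 6.25. Each 5 mL tube inoculated with 0.1 mL and incubated 37 °C for 48 h. Tubes scored for presence or absence of growth.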

[1] = Cytotoxicity against human Hs578T cells assessed as growth inhibition at 10 uM after 48 hrs by SRB assay; conditions: Hs-578T, read-out: GI; method in brief: as §1
LOX IMVI = test: Cytotoxicity against human LOXIMVI cells assessed as growth inhibition at 10 uM after 48 hrs by SRB assay; conditions: read-out: GI; method in brief: as §1
NCI-H226 = test: Cytotoxicity against human NCI-H226 cells assessed as growth inhibition at 10 uM after 48 hrs by SRB assay; conditions: NCI-H226, 48 h, read-out: GI; method in brief: as §1
SF-268 = test: Cytotoxicity against human SF268 cells assessed as growth inhibition at 10 uM after 48 hrs by SRB assay; conditions: SF-268, 48 h, read-out: GI; method in brief: as §1
Pseudomonas aeruginosa = test: Antibacterial activity against Pseudomonas aeruginosa ATCC 27853 assessed as growth inhibition after 48 hrs by two-fold serial dilution assay; conditions: ATCC 27853, 48 h; method in brief: as §2
SR = test: Cytotoxicity against human SR cells assessed as growth inhibition at 10 uM after 48 hrs by SRB assay; conditions: read-out: GI; method in brief: as §1
K562 = test: Cytotoxicity against human K562 cells assessed as growth inhibition at 10 uM after 48 hrs by SRB assay; conditions: K562, 48 h, read-out: GI; method in brief: as §1
A498 = test: Cytotoxicity against human A498 cells assessed as growth inhibition at 10 uM after 48 hrs by SRB assay; conditions: A498, 48 h, read-out: GI; method in brief: as §1
Candida albicans [2] = test: Antifungal activity against Candida albicans ATCC 10231 assessed as growth inhibition after 48 hrs by two-fold serial dilution assay; conditions: ATCC 10231, 48 h; method in brief: as §2
Candida albicans [3] = test: Fungicidal activity against Candida albicans ATCC 10231 after 18 hrs; conditions: ATCC 10231, 18 h
Method in brief: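 Continuation of the broth-dilution MIC test. A loopful from each tube without visible growth spread on a quarter of a Mueller-Hinton agar plate and incubated 18 h. Lowest concentration giving no growth on subculture taken as the MBC.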

`CCOC(=O)c1sc(NC(=O)c2cc(OC)c(OC)c(OC)c2)nc1C` showed an inhibition of growth at 10 µM (RPMI-8226) of 17%, an inhibition of growth at 10 µM (PC-3) of 35% and an inhibition of growth at 10 µM (MOLT-4) of 12.4%. The inhibition of growth at 10 µM (IGROV-1) was less than 10%, the MIC (Staphylococcus aureus) was 6.25 µg/mL (≈ 16.4 µM) and the inhibition of growth at 10 µM [1] was 11.2%. For the same molecule, the inhibition of growth at 10 µM (LOX IMVI) was 3.7%, the inhibition of growth at 10 µM (NCI-H226) was 12% and the inhibition of growth at 10 µM (SF-268) was 3.75%. The MIC (Pseudomonas aeruginosa) was 50 µg/mL (≈ 131 µM), the inhibition of growth at 10 µM (SR) was 21% and the inhibition of growth at 10 µM (K562) was 49%. For the same molecule, the inhibition of growth at 10 µM (A498) was 11.4%.

For `CCOC(=O)c1sc(NC(=O)NC2CCCCC2)nc1C`, the inhibition of growth at 10 µM (RPMI-8226) was 4.13%, the inhibition of growth at 10 µM (PC-3) was less than 10% and the inhibition of growth at 10 µM (MOLT-4) was 12.3%. It also gave an inhibition of growth at 10 µM (IGROV-1) of 43.7%, an MIC (Staphylococcus aureus) of 50 µg/mL (≈ 161 µM) and an inhibition of growth at 10 µM [1] of 8.4%. For the same molecule, the inhibition of growth at 10 µM (LOX IMVI) was 13%, the inhibition of growth at 10 µM (NCI-H226) was 9.89% and the inhibition of growth at 10 µM (SF-268) was 12.6%. For the same molecule, the inhibition of growth at 10 µM (SR) was 35.3%, the inhibition of growth at 10 µM (K562) was 9.69% and the inhibition of growth at 10 µM (A498) was 15.3%.

For `Cc1nc(NC(=O)Nc2ccccc2)sc1C(=O)NN`, the inhibition of growth at 10 µM (RPMI-8226) was less than 10%, the inhibition of growth at 10 µM (PC-3) was less than 10% and the inhibition of growth at 10 µM (MOLT-4) was less than 10%. It also gave an inhibition of growth at 10 µM (IGROV-1) of less than 10%, an MIC (Staphylococcus aureus) of 12.5 µg/mL (≈ 42.9 µM) and an inhibition of growth at 10 µM [1] of 2.83%. The inhibition of growth at 10 µM (LOX IMVI) was 10.1%, the inhibition of growth at 10 µM (NCI-H226) was 2.53% and the inhibition of growth at 10 µM (SF-268) was less than 10%. The MIC (Pseudomonas aeruginosa) was 50 µg/mL (≈ 172 µM), the inhibition of growth at 10 µM (SR) was 25.8% and the MIC (Candida albicans [2]) was 25 µg/mL (≈ 85.8 µM). The MFC (Candida albicans [3]) was 25 µg/mL (≈ 85.8 µM), the inhibition of growth at 10 µM (K562) was less than 10% and the inhibition of growth at 10 µM (A498) was 3.17%.

In the case of `CCOC(=O)c1sc(NS(=O)(=O)c2ccccc2)nc1C`, the inhibition of growth at 10 µM (RPMI-8226) is reported as less than 10%, the inhibition of growth at 10 µM (PC-3) is reported as less than 10% and the inhibition of growth at 10 µM (MOLT-4) is reported as 24.4%. It also gave an inhibition of growth at 10 µM (IGROV-1) of 93.1%, an MIC (Staphylococcus aureus) of 25 µg/mL (≈ 76.6 µM) and an inhibition of growth at 10 µM [1] of less than 10%. The inhibition of growth at 10 µM (LOX IMVI) was less than 10%, the inhibition of growth at 10 µM (NCI-H226) was less than 10% and the inhibition of growth at 10 µM (SF-268) was less than 10%. For the same molecule, the MIC (Pseudomonas aeruginosa) was 100 µg/mL (≈ 306 µM), the inhibition of growth at 10 µM (SR) was less than 10% and the inhibition of growth at 10 µM (K562) was less than 10%. It also gave an inhibition of growth at 10 µM (A498) of 11.6%.

Molecule `Cc1nc(NC(=S)Nc2ccc(F)cc2)sc1C(=O)NN` has an inhibition of growth at 10 µM (RPMI-8226) of less than 10%, an inhibition of growth at 10 µM (PC-3) of 2.36% and an inhibition of growth at 10 µM (MOLT-4) of less than 10%. It also gave an inhibition of growth at 10 µM (IGROV-1) of 6.51%, an MIC (Staphylococcus aureus) of 6.25 µg/mL (≈ 19.2 µM) and an inhibition of growth at 10 µM [1] of 2.23%. For the same molecule, the inhibition of growth at 10 µM (LOX IMVI) was 6.73%, the inhibition of growth at 10 µM (NCI-H226) was 5.35% and the inhibition of growth at 10 µM (SF-268) was less than 10%. The MIC (Pseudomonas aeruginosa) was 50 µg/mL (≈ 154 µM), the inhibition of growth at 10 µM (SR) was less than 10% and the MIC (Candida albicans [2]) was 12.5 µg/mL (≈ 38.4 µM). It also gave an MFC (Candida albicans [3]) of 12.5 µg/mL (≈ 38.4 µM), an inhibition of growth at 10 µM (K562) of less than 10% and an inhibition of growth at 10 µM (A498) of less than 10%.

For `Cc1nc(NC(=O)NC2CCCCC2)sc1C(=O)NN`, the inhibition of growth at 10 µM (RPMI-8226) was less than 10%, the inhibition of growth at 10 µM (PC-3) was less than 10% and the inhibition of growth at 10 µM (MOLT-4) was less than 10%. It also gave an inhibition of growth at 10 µM (IGROV-1) of 28%, an MIC (Staphylococcus aureus) of 25 µg/mL (≈ 84.1 µM) and an inhibition of growth at 10 µM [1] of less than 10%. The inhibition of growth at 10 µM (LOX IMVI) was 7.54%, the inhibition of growth at 10 µM (NCI-H226) was less than 10% and the inhibition of growth at 10 µM (SF-268) was less than 10%. For the same molecule, the MIC (Pseudomonas aeruginosa) was 100 µg/mL (≈ 336 µM), the inhibition of growth at 10 µM (SR) was less than 10% and the MIC (Candida albicans [2]) was 50 µg/mL (≈ 168 µM). For the same molecule, the MFC (Candida albicans [3]) was 100 µg/mL (≈ 336 µM), the inhibition of growth at 10 µM (K562) was less than 10% and the inhibition of growth at 10 µM (A498) was less than 10%.

Molecule `CCOC(=O)c1sc(NC(=O)Nc2ccccc2)nc1C` has an inhibition of growth at 10 µM (RPMI-8226) of 22.8%, an inhibition of growth at 10 µM (PC-3) of 4.18% and an inhibition of growth at 10 µM (MOLT-4) of 23.7%. The inhibition of growth at 10 µM (IGROV-1) was 72.9%, the MIC (Staphylococcus aureus) was 25 µg/mL (≈ 81.9 µM) and the inhibition of growth at 10 µM [1] was 6.4%. It also gave an inhibition of growth at 10 µM (LOX IMVI) of 4.13%, an inhibition of growth at 10 µM (NCI-H226) of 11.3% and an inhibition of growth at 10 µM (SF-268) of 4.88%. The MIC (Pseudomonas aeruginosa) was 50 µg/mL (≈ 164 µM), the inhibition of growth at 10 µM (SR) was 14.3% and the MIC (Candida albicans [2]) was 25 µg/mL (≈ 81.9 µM). It also gave an MFC (Candida albicans [3]) of 25 µg/mL (≈ 81.9 µM), an inhibition of growth at 10 µM (K562) of 39% and an inhibition of growth at 10 µM (A498) of 28.9%.

Molecule `Cc1nc(N)sc1C(=O)Nc1ccc(F)cc1` has an inhibition of growth at 10 µM (RPMI-8226) of less than 10%, an inhibition of growth at 10 µM (PC-3) of less than 10% and an inhibition of growth at 10 µM (MOLT-4) of less than 10%. The inhibition of growth at 10 µM (IGROV-1) was less than 10%, the MIC (Staphylococcus aureus) was 12.5 µg/mL (≈ 49.7 µM) and the inhibition of growth at 10 µM [1] was 14.2%. For the same molecule, the inhibition of growth at 10 µM (LOX IMVI) was less than 10%, the inhibition of growth at 10 µM (NCI-H226) was 5.62% and the inhibition of growth at 10 µM (SF-268) was less than 10%. For the same molecule, the inhibition of growth at 10 µM (SR) was less than 10%, the MIC (Candida albicans [2]) was 100 µg/mL (≈ 398 µM) and the MFC (Candida albicans [3]) was 100 µg/mL (≈ 398 µM). For the same molecule, the inhibition of growth at 10 µM (K562) was less than 10% and the inhibition of growth at 10 µM (A498) was 3.67%.
